ChEMBL document CHEMBL1145126, “Novel derivatives of benzo[b]thieno[2,3-c]quinolones: synthesis, photochemical synthesis, and antitumor evaluation” (J Med Chem, 2003)

How the values were obtained:
Caco-2 = experiment: In vitro inhibitory effect on growth of human CaCo-2 tumor cell line; type: functional, cell-based
MCF7 = experiment: In vitro inhibitory effect on growth of human MCF-7 tumor cell line; type: functional, cell-based
WI-38 = experiment: In vitro inhibitory effect on growth of human normal WI-38 cell line; type: functional, cell-based
HBL [1] = experiment: In vitro inhibitory effect on growth of human HBL tumor cell line; type: functional, cell-based
HeLa = experiment: In vitro inhibitory effect on growth of human HeLa tumor cell line; type: functional, cell-based
HEp-2 = experiment: In vitro inhibitory effect on growth of human Hep-2 tumor cell line; type: functional, cell-based
MIA PaCa-2 = experiment: In vitro inhibitory effect on growth of human MIAPaCa-2 tumor cell line; type: functional, cell-based
HBL [2] = experiment: Effect on adhesion of Melanoma cell line (HBL) at 10*10e-5 M at 24 hr incubation time; type: functional, Homo sapiens
Summary of the method: (§1)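 HBL melanoma cells exposed to compound at the stated concentration and time; cells still attached to the plastic substratum quantified by MTT test. Result given as ratio (%) of treated to control cells; one of three parallel experiments reported.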

HBL [3] = experiment: Effect on adhesion of Melanoma cell line (HBL) at 10*10e-5 M at 3h incubation time; type: functional, Homo sapiens; summary of the method: as §1
HBL [4] = experiment: Effect on adhesion of Melanoma cell line (HBL) at 5*10e-6 M at 1 hr incubation time; type: functional, Homo sapiens; summary of the method: as §1
HBL [5] = experiment: Effect on adhesion of Melanoma cell line (HBL) at 5*10e-6 M at 24 hr incubation time; type: functional, Homo sapiens; summary of the method: as §1
Melanoma cell [6] = experiment: Percentage of apoptotic cells after treatment of Melanoma cells with 1*10e-5 M compound for 5 hr; type: functional, Homo sapiens
Summary of the method: (§2)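 HBL melanoma cells seeded at 2 × 10^5 cells/mL, exposed after 48 h to compound for 5 h, then washed in PBS and stained with Annexin-V-FLUOS for 15 min at ambient temperature. Scored by fluorescence microscopy as apoptotic (green) cells over total cells.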

Melanoma cell [7] = experiment: Percentage of apoptotic cells after treatment of Melanoma cells with 5*10e-6 M compound for 5 hr; type: functional, Homo sapiens; summary of the method: as §2
ME67.3 = experiment: In vitro inhibitory effect on growth of human ME 67.3 tumor cell line; type: functional, cell-based
ME67.1 = experiment: In vitro inhibitory effect on growth of human ME 67.1 tumor cell line; type: functional, cell-based
HBL [8] = experiment: Effect on adhesion of Melanoma cell line (HBL) at 5*10e-6 M at 3h incubation time; type: functional, Homo sapiens; summary of the method: as §1
HBL [9] = experiment: Effect on adhesion of Melanoma cell line (HBL) at 10*10e-5 M at 1 hr incubation time; type: functional, Homo sapiens; summary of the method: as §1
Melanoma cell [10] = experiment: Percentage of apoptotic cells after treatment of Melanoma cells with 1*10e-6 M compound for 5 hr; type: functional, Homo sapiens; summary of the method: as §2
HBL [11] = experiment: Effect on adhesion of Melanoma cell line (HBL) at 5*10e-6 M at 2 hr incubation time; type: functional, Homo sapiens; summary of the method: as §1
HBL [12] = experiment: Effect on adhesion of Melanoma cell line (HBL) at 10*10e-5 M at 2 hr incubation time; type: functional, Homo sapiens; summary of the method: as §1

Structure (SMILES) | IC50 (Caco-2) [nM] | IC50 (MCF7) [nM] | IC50 (WI-38) [nM] | IC50 (HBL [1]) [nM] | IC50 (HeLa) [nM] | IC50 (HEp-2) [nM] | IC50 (MIA PaCa-2) [nM] | Ratio (HBL [2]) [%] | Ratio (HBL [3]) [%] | Ratio (HBL [4]) [%] | Ratio (HBL [5]) [%] | Apoptotic cell (Melanoma cell [6]) [%] | Apoptotic cell (Melanoma cell [7]) [%] | IC50 (ME67.3) [nM] | IC50 (ME67.1) [nM] | Ratio (HBL [8]) [%] | Ratio (HBL [9]) [%] | Apoptotic cell (Melanoma cell [10]) [%] | Ratio (HBL [11]) [%] | Ratio (HBL [12]) [%]
CN(C)CCCn1c(=O)c2sc3cc([N+](=O)[O-])ccc3c2c2ccccc21 | 790 | 5800 | 2400 | 1200 | 1000 | 3540 | 1250 | – | – | – | – | – | – | – | – | – | – | – | – | –
CN(C)CCCN(C(=O)c1ccc2c(c1)sc1c(O)nc3ccccc3c12)c1ccccc1 | 4790 | 19500 | 10000 | 670 | 34700 | 3160 | 4790 | – | – | – | – | – | – | – | – | – | – | – | – | –
COc1ccc2c(c1)sc1c(=O)n(CCCN(C)C)c3ccccc3c12 | 470 | 2200 | 2300 | 1580 | 850 | 2960 | 510 | – | – | – | – | – | – | – | – | – | – | – | – | –
CN(C)CCCNC(=O)c1ccc2c(c1)sc1c(O)nc3ccccc3c12 | 3800 | 10000 | 4400 | 1000 | 6300 | 6600 | 6600 | – | – | – | – | – | – | – | – | – | – | – | – | –
CN(C)CCCn1c(=O)c2sc3cc(F)ccc3c2c2ccccc21 | 980 | 4600 | 2900 | 3980 | 650 | 3160 | 2500 | – | – | – | – | – | – | – | – | – | – | – | – | –
Cc1ccc2c(c1)sc1c(=O)n(CCCN(C)C)c3ccccc3c12 | 1700 | 4500 | 2450 | 1100 | 1000 | 3630 | 1100 | – | – | – | – | – | – | – | – | – | – | – | – | –
CN(C)CCCn1c(=O)c2sc3ccccc3c2c2ccccc21 | 620 | 4270 | 4500 | 580 | 2500 | 3630 | 1400 | – | – | – | – | – | – | – | – | – | – | – | – | –
COC(=O)c1ccc2c(c1)sc1c(=O)n(CCCN(C)C)c3ccccc3c12 | 470 | 590 | 1600 | 350 | 1300 | 650 | 1000 | – | – | – | – | – | – | – | – | – | – | – | – | –
CN(C)CCCn1c(=O)c2sc3cc(C(=O)Nc4ccccc4)ccc3c2c2ccccc21 | 490 | 2630 | 2300 | 10 | 2800 | 1770 | 1000 | 28 | 81 | 90 | 62 | 35 | 29 | 190 | 790 | 95 | 87 | 9 | 98 | 87
